The values that follow come from publication PMC12374733 (Journal of the American Chemical Society, 2025).

Data set [1] concerns NIH-3T3 cells. Briefly: Cell viability, colorimetric sulforhodamine B assay. Type of data set: cell-based, mouse. For orientation: Sulforhodamine B stains cellular protein and so reports cell mass.
Test in data set [2]: as above
Type of data set: cell-based, mouse. The settings on record: mouse, NIH-3T3 cells.

Data set [3] deals with SH-SY5Y cells. Briefly: Cell viability during in-cell synthesis of cinacalcet. It counts as cell-based, human. The settings on record: SH-SY5Y; for IC50: Homo sapiens. The essentials: (§1)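 SH-SY5Y cells were pretreated with aldehyde substrate (200 μM) and sodium formate hydride source (1 mM) for 3 h, then washed with fresh media. The amine partner and Cp* iridium catalyst were added together for a further 24 h. Controls lacked one or more reaction components. Viability is expressed relative to untreated cells.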

Data set [4] in a line: Lipophilicity, partition between octanol and PBS. It counts as physicochemical. The following applies: shake-flask.
The nature of data set [5]: Cell viability during in-cell synthesis of cinacalcet. Type of data set: cell-based, human. The settings on record: human, SH-SY5Y cells. The essentials:
as §1

Where two headings read alike, the source gives them in different places. Bounds are passed on as bounds.

Usually viability stands for a read-out of living cells in per cent, often relative to untreated cells. In the case of `CC(N)c1ccc(O)cc1` (stereo not shown) [compound 10, 4-(1-aminoethyl)phenol], the IC50 in data set [1] (Mus musculus, NIH3T3) is above 8000 µM. The molecule further showed a viability at 24 h, 1 mM in data set [2] of at least 84%.
For the molecule `OCCc1ccccc1` [2c], in data set [1] (NIH-3T3 cell viability), the IC50 is above 7000 µM.
In the case of `NCCc1ccccc1` [3c, phenethylamine], the IC50 in data set [1] (Mus musculus, NIH3T3) is above 7000 µM.
Take [Cp*Ir(picolinamidate)Cl] [Ir1]: in data set [3] (1p (200 μM), HCOONa (1 mM), (R)-41 and Ir catalyst all present, 24 h), the “cell viability relative to untreated control” value was 28%. In addition, in data set [1] (read-out: 50% inhibition concentration (IC50), NIH-3T3 cell viability), the IC50 was 62 µM. For the same molecule, in data set [4], the “partition coefficients (Log P)” value was 1.24.
As for `O=CCc1ccccc1` [1c, phenylacetaldehyde], in data set [1] (Mus musculus, NIH3T3, read-out: 50% inhibition concentration (IC50)), the IC50 was found to be 185 µM. For the same molecule, in data set [2], the viability at 3 h, 400 µM was found to be 38%.
As for `C[C@@H](NCCCc1cccc(C(F)(F)F)c1)c1cccc2ccccc12` [cinacalcet, reference compound], the IC50 in data set [3] is 16 µM.
In the case of `C[C@@H](N)c1cccc2ccccc12` [(R)-41, (R)-1-(1-naphthyl)ethylamine], in data set [3], the IC50 was 1500 µM.
Consider `O=CCCc1cccc(C(F)(F)F)c1` [1p, 3-(3-(trifluoromethyl)phenyl)propanal], for which, in data set [3], the IC50 is 175 µM. Also, the viability at 3 h, 200 μM in data set [5] is at least 85%.
